What was measured:
[1] = Plasma level data at a dose of 36 mg/kg, iv after 0.25 hr; format: ADME, organism-based; set-up: dose 36 mg/kg, route intravenous; conditions: read-out: Plasma level
In short: (§1)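 Male Lewis rats get a single iv or oral dose of the sodium salt, suspended in 0.4% (w/v) methyl cellulose. Plasma drug levels are measured by HPLC at the timed points and given as mean ± SD, n = 3.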

[2] = Plasma level data at a dose of 36 mg/kg, iv after 0.5 hr; format: ADME, organism-based; set-up: dose 36 mg/kg, route intravenous; conditions: read-out: Plasma level; in short: as §1
[3] = Plasma level data at a dose of 36 mg/kg, iv after 12 hr; format: ADME, organism-based; set-up: dose 36 mg/kg, route intravenous; conditions: read-out: Plasma level; in short: as §1
[4] = Plasma level data at a dose of 36 mg/kg, iv after 1 hr; format: ADME, organism-based; set-up: dose 36 mg/kg, route intravenous; conditions: read-out: Plasma level; in short: as §1
[5] = Plasma level data at a dose of 36 mg/kg, iv after 4 hr; format: ADME, organism-based; set-up: dose 36 mg/kg, route intravenous; conditions: read-out: Plasma level; in short: as §1
[6] = Plasma level data at a dose of 36 mg/kg, iv after 6 hr; format: ADME, organism-based; set-up: dose 36 mg/kg, route intravenous; conditions: read-out: Plasma level; in short: as §1
[7] = Plasma level data at a dose of 36 mg/kg, po after 0.25 hr; format: ADME, organism-based; set-up: dose 36 mg/kg, route oral; conditions: read-out: Plasma level; in short: as §1
[8] = Plasma level data at a dose of 36 mg/kg, po after 0.5 hr; format: ADME, organism-based; set-up: dose 36 mg/kg, route oral; conditions: read-out: Plasma level; in short: as §1
[9] = Plasma level data at a dose of 36 mg/kg, po after 12 hr; format: ADME, organism-based; set-up: dose 36 mg/kg, route oral; conditions: read-out: Plasma level
In short: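 Male Lewis rats given a single po dose of the sodium salt suspended in 0.4% (w/v) methyl cellulose. Plasma drug levels measured by HPLC at set times up to 12 h; values are mean ± SD, n = 3.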

[10] = Plasma level data at a dose of 36 mg/kg, po after 1 hr; format: ADME, organism-based; set-up: dose 36 mg/kg, route oral; conditions: read-out: Plasma level; in short: as §1
[11] = species on record: Rattus norvegicus; assay: Delayed Type hypersensitivity (DTH) is measured by increase in ear thickness 24 hours after antigen injection into pinna (10E-3); format: functional
[12] = tested on: Rattus norvegicus; assay: Compound was tested in vivo for antiinflammatory activity against chronic adjuvant arthritic rat by therapeutic percentage inhibition 1 degree paw after peroral administration of 30 mg/kg of dose; format: functional
[13] = tested on: Rattus norvegicus; assay: Compound was tested in vivo for antiinflammatory activity against chronic adjuvant arthritic rat by therapeutic percentage inhibition 2 degree paw after peroral administration of 10 mg/kg of dose; format: functional; conditions: route oral
[14] = tested on: Rattus norvegicus; assay: Compound was tested in vivo for antiinflammatory activity against chronic adjuvant arthritic rat by therapeutic percentage inhibition 2 degree paw after peroral administration of 3.3 mg/kg of dose; format: functional; conditions: route oral
[15] = tested on: Rattus norvegicus; assay: C(compound) was tested for intestinal Ulcerogenic effect in rats at a dose of 30 mg/kg; format: functional
In short: (§2)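 Normal fed rats were gavaged once daily for three consecutive days at 10–300 mg/kg and killed 24 h after the last dose. Intestines were examined for ulcers, recording incidence per group of 8 and a lesion score (±SE).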

[16] = tested on: Rattus norvegicus; assay: Compound was tested for intestinal Ulcerogenic effect in rats, activity expressed as ulcer incidence at a dose of 300 mg/kg; format: functional; in short: as §2
[17] = species on record: Rattus norvegicus; assay: Delayed Type hypersensitivity (DTH) is measured by increase in ear thickness 24 hours after antigen injection into pinna 10e-3; format: functional
[18] = tested on: Rattus norvegicus; assay: Compound was tested for intestinal ulcerogenic effect in rats, activity expressed as lesion score at a dose of 100 mg/kg; format: functional; in short: as §2
[19] = tested on: Rattus norvegicus; assay: Compound was tested for intestinal ulcerogenic effect in rats, activity expressed as lesion score at a dose of 300 mg/kg; format: functional; in short: as §2
[20] = tested on: Rattus norvegicus; assay: Compound was tested for intestinal ulcerogenic effect in rats, activity expressed as lesion score at a dose of 30 mg/kg; format: functional; in short: as §2
[21] = tested on: Rattus norvegicus; assay: Compound was tested for intestinal ulcerogenic effect in rats at a dose of 100 mg/kg; format: functional; in short: as §2
[22] = tested on: Rattus norvegicus; assay: Compound was tested for intestinal ulcerogenic effect in rats at a dose of 10 mg/kg; format: functional; in short: as §2
[23] = tested on: Rattus norvegicus; assay: Compound was tested for intestinal ulcerogenic effect in rats at a dose of 300 mg/kg; format: functional; in short: as §2
[24] = tested on: Rattus norvegicus; assay: Compound was tested for intestinal ulcerogenic effect in rats, activity expressed as ulcer incidence at a dose of 100 mg/kg; format: functional; in short: as §2
[25] = tested on: Rattus norvegicus; assay: Compound was tested for intestinal ulcerogenic effect in rats, activity expressed as ulcer incidence at a dose of 10 mg/kg; format: functional; in short: as §2
[26] = tested on: Rattus norvegicus; assay: Compound was tested for intestinal ulcerogenic effect in rats, activity expressed as ulcer incidence at a dose of 30 mg/kg; format: functional; in short: as §2
[27] = tested on: Rattus norvegicus; assay: Compound was tested in vivo against chronic adjuvant arthritic rat by prophylactic inhibition 1 degree paw. Relative potency with respect to (8-Benzyl-5-hydroxy-1,3-dimethyl-6-propyl-1H,8H-1,3,4b,8,9-pentaaza-fluorene-2,4,7-trione); format: functional
[28] = tested on: Rattus norvegicus; assay: Compound was tested in vivo for antiinflammatory activity against chronic adjuvant arthritic rat by therapeutic inhibition 1 degree paw after peroral administration of 18 mg/kg of dose; format: functional; conditions: route oral
[29] = tested on: Rattus norvegicus; assay: Compound was tested for gastric ulcerogenic effect in rats, activity expressed as lesion length at a dose of 30 mg/kg
[30] = tested on: Rattus norvegicus; assay: Compound was tested for gastric ulcerogenic effect in rats, activity expressed as lesion length at a dose of 300 mg/kg
[31] = Plasma level data at a dose of 20 mg/kg, iv after 12 hr; format: ADME, organism-based; set-up: dose 20 mg/kg, route intravenous; conditions: read-out: Plasma level; in short: as §1
[32] = Plasma level data at a dose of 20 mg/kg, iv after 1 hr; format: ADME, organism-based; set-up: dose 20 mg/kg, route intravenous; conditions: read-out: Plasma level; in short: as §1
[33] = Plasma level data at a dose of 20 mg/kg, iv after 2 hr; format: ADME, organism-based; set-up: dose 20 mg/kg, route intravenous; conditions: read-out: Plasma level; in short: as §1
[34] = Plasma level data at a dose of 20 mg/kg, iv after 6 hr; format: ADME, organism-based; set-up: dose 20 mg/kg, route intravenous; conditions: read-out: Plasma level; in short: as §1
[35] = Plasma level data at a dose of 20 mg/kg, po after 0.25 hr; format: ADME, organism-based; set-up: dose 20 mg/kg, route oral; conditions: read-out: Plasma level; in short: as §1
[36] = Plasma level data at a dose of 20mg/kg, po after 0.5 hr; format: ADME, organism-based; conditions: read-out: Plasma level; in short: as §1
[37] = Plasma level data at a dose of 20 mg/kg, po after 1 hr; format: ADME, organism-based; set-up: dose 20 mg/kg, route oral; conditions: read-out: Plasma level; in short: as §1
[38] = Plasma level data at a dose of 20mg/kg, po after 2 hr; format: ADME, organism-based; conditions: read-out: Plasma level; in short: as §1
[39] = Plasma level data at a dose of 20 mg/kg, po after 4 hr; format: ADME, organism-based; set-up: dose 20 mg/kg, route oral; conditions: read-out: Plasma level; in short: as §1
[40] = Plasma level data at a dose of 20 mg/kg, po after 12 hr; format: ADME, organism-based; set-up: dose 20 mg/kg, route oral; conditions: read-out: Plasma level; in short: as §1
[41] = tested on: Rattus norvegicus; assay: Compound was tested in vivo for antiinflammatory activity against chronic adjuvant arthritic rat by therapeutic inhibition 1 degree paw after peroral administration of 1 mg/kg of dose; format: functional; conditions: route oral
[42] = tested on: Rattus norvegicus; assay: Compound was tested in vivo for antiinflammatory activity against chronic adjuvant arthritic rat by therapeutic inhibition 1 degree paw after peroral administration of 3 mg/kg of dose; format: functional; conditions: route oral
[43] = tested on: Rattus norvegicus; assay: Compound was tested in vivo for antiinflammatory activity against chronic adjuvant arthritic rat by therapeutic inhibition 2 degree paw after peroral administration of 1 mg/kg of dose; format: functional; conditions: route oral
[44] = tested on: Rattus norvegicus; assay: Compound was tested in vivo for antiinflammatory activity against chronic adjuvant arthritic rat by therapeutic inhibition 2 degree paw after peroral administration of 3 mg/kg of dose; format: functional; conditions: route oral
[45] = tested on: Rattus norvegicus; assay: compound was tested for antiinflammatory activity against collagen II arthritis in rats, activity% inhibition in injected paw edema; format: functional
In short: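 Arthritis induced in rats by injection of bovine articular cartilage type II collagen (dissolved in 0.01 M AcOH, dialysed against saline) mixed 1:1 with incomplete Freund's adjuvant. Paw inflammation checked weekly for 7 weeks. Inhibition = [Δpaw vol(collagen) − Δpaw vol(collagen + drug)]/[Δpaw vol(collagen) − Δpaw vol(ICFA control)] × 100. Bone damage scored by lateral-projection radiography; p ≤ 0.05 by Student's t-test.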

**Q.** Which results are given for `CCCc1c(O)n(Cc2ccc(F)cc2)c2nc3c(c(=O)n(C)c(=O)n3C)n2c1=O`?
**A.** concentration at 0.25 h [1]: 140000 ng/mL; concentration at 0.5 h [2]: 107000 ng/mL; concentration at 12 h [3]: 88300 ng/mL; concentration at 1 h [4]: 107000 ng/mL; concentration at 4 h [5]: 72400 ng/mL; concentration at 6 h [6]: 78300 ng/mL; concentration at 0.25 h [7]: 20000 ng/mL; concentration at 0.5 h [8]: 45100 ng/mL; concentration at 12 h [9]: 35900 ng/mL; concentration at 1 h [10]: 23100 ng/mL; DTH [11]: 34.1 10e-3mm; inhibition in vivo at 30 mg/kg ([12]; Rattus norvegicus, po): 47%; Inhibition ([12]; route oral, 30 mg/kg): 47%; inhibition in vivo at 10 mg/kg [13]: 38%; inhibition in vivo at 3.3 mg/kg [14]: 30%; Ulcer incidence [15]: 0 number/group; Ulcer incidence [16]: 0 number/group

**Q.** With `CC(C)=CCc1c(O)n(Cc2ccc(F)cc2)c2nc3c(c(=O)n(C)c(=O)n3C)n2c1=O` as the compound, how does the DTH [17] read?
**A.** The DTH was 47.3 10e-3mm.

**Q.** And the Lesion length [18]?
**A.** Its Lesion length is 0 mm rat-1.

**Q.** What about the Lesion length [19] of the same compound?
**A.** Its Lesion length is 0.2 mm rat-1.

**Q.** And the Lesion length [20]?
**A.** The Lesion length was 0 mm rat-1.

**Q.** What about the Ulcer incidence [21] of the same compound?
**A.** The Ulcer incidence was 0 number/group.

**Q.** What about the Ulcer incidence [22] of the same compound?
**A.** The Ulcer incidence was 0 number/group.

**Q.** And the Ulcer incidence [23]?
**A.** Its Ulcer incidence is 2 number/group.

**Q.** And the Ulcer incidence [24]?
**A.** Its Ulcer incidence is 0 number/group.

**Q.** What about the Ulcer incidence [25] of the same compound?
**A.** Its Ulcer incidence is 0 number/group.

**Q.** What about the Ulcer incidence [26] of the same compound?
**A.** Its Ulcer incidence is 0 number/group.

**Q.** What about the Relative potency [27] of the same compound?
**A.** Its Relative potency is 1.1.

**Q.** And the inhibition in vivo at 18 mg/kg [28]?
**A.** Its inhibition in vivo at 18 mg/kg is 39%.

**Q.** What about the Length [29] of the same compound?
**A.** Its Length is 0.1 mm rat-1.

**Q.** And the Length [30]?
**A.** The Length was 3 mm rat-1.

**Q.** What does the source list for `CC(C)=CCc1c(O)n(Cc2ccccc2)c2nc3c(c(=O)n(C)c(=O)n3C)n2c1=O`?
**A.** concentration at 12 h [31]: 10600 ng/mL; concentration at 1 h [32]: 74700 ng/mL; concentration at 2 h [33]: 53800 ng/mL; concentration at 6 h [34]: 35100 ng/mL; concentration at 0.25 h [35]: 2400 ng/mL; concentration at 0.5 h [36]: 10800 ng/mL; concentration at 1 h [37]: 17300 ng/mL; concentration at 2 h [38]: 21900 ng/mL; concentration at 4 h [39]: 39000 ng/mL; concentration at 12 h [40]: 26700 ng/mL; inhibition in vivo at 1 mg/kg [41]: 0%; inhibition in vivo at 3 mg/kg [42]: 22%; inhibition in vivo at 1 mg/kg [43]: 37%; inhibition in vivo at 3 mg/kg [44]: 51%; Inhibition [45]: 0%
